A value given as a limit tells only on which side of the number the result lay.

Test [1] has as its target Protein fosB/Transcription factor jun-D (Homo sapiens) (UniProt P53539+P17535). In words: (§1) Inhibition of recombinant Hi6-tagged deltaFOSB (unknown origin)/His6-tagged JUND (unknown origin) expressed in insect cells interaction with TAMRA labeled 5'-GTCGGTGACTCAAAACA-3' AP1 oligonucleotide measured after 15 mins by fluorescence polarization assay. Summed up: (§2)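 ΔFosB/JunD heterodimer, 280 nM (as monomers). Compound serially diluted, 10 concentrations over 0–200 μM in quadruplicate. Compound premixed 5 min with 25 nM TAMRA-cdk5 AP-1 19-mer duplex in 20 mM HEPES pH 7.5, 150 mM NaCl, then protein added for 15 min. FP read at ex 530/540, em 590 nm. Wells of compound with oligo and no protein check for DNA interference. IC50 from a four-parameter fit, mean ± SD of two independent days.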
A general note: Fluorescence polarisation rises when a labelled molecule tumbles more slowly, as on binding a larger partner.

Test [2] has as its target T1, Protein fosB/Transcription factor jun-D (Homo sapiens, UniProt P17535+P53539).
T1 sequence (P53539 whole entry): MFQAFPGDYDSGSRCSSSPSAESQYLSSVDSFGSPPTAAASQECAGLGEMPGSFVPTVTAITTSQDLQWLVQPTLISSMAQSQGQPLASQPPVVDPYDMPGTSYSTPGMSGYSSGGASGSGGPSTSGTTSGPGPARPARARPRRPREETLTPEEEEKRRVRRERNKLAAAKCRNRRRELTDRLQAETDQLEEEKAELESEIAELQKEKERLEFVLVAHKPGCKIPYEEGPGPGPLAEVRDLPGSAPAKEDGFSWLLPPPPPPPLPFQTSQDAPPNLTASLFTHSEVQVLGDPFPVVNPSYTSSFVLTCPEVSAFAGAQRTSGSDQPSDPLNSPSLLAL
T1 sequence (P17535 whole entry): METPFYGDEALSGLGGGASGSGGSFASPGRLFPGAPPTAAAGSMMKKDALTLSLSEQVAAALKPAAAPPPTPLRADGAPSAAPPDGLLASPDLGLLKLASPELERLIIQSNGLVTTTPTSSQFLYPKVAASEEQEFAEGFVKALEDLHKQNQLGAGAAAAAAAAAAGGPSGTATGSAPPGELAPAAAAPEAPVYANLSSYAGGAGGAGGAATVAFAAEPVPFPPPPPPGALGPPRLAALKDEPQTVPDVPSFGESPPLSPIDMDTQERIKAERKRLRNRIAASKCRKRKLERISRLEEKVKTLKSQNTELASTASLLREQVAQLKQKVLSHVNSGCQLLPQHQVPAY
The description is as §1. The method, boiled down: as §2

In test [3] the target is T2, Protein FosB (Homo sapiens, UniProt P53539).
T2 sequence (P53539 whole entry): T1 sequence (P53539 whole entry)
In words: (§3) Inhibition of recombinant Hi6-tagged deltaFOSB (unknown origin) expressed in insect cells interaction with TAMRA labeled 5'-GTCGGTGACTCAAAACA-3' AP1 oligonucleotide measured after 15 mins by fluorescence polarization assay. The method, boiled down: (§4)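 ΔFosB homodimer, 320 nM (as monomers). Compound serially diluted, 10 concentrations over 0–200 μM in quadruplicate. Compound premixed 5 min with 25 nM TAMRA-cdk5 AP-1 19-mer duplex in 20 mM HEPES pH 7.5, 50 mM NaCl, then protein added for 15 min. FP read at ex 530/540, em 590 nm. Compound-plus-oligo wells without protein serve as the interference control. Four-parameter fit; IC50 is mean ± SD of two independent days.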

Test [4] addresses T3, Protein FosB (Homo sapiens) (UniProt P53539).
T3 sequence (whole entry): T1 sequence (P53539 whole entry)
The description is as §3. The method, boiled down: as §4

In test [5] the target is T4, Protein fosB/Transcription factor jun-D (Homo sapiens, UniProt P53539+P17535).
T4 sequence (P53539 whole entry): T1 sequence (P53539 whole entry)
T4 sequence (P17535 whole entry): T1 sequence (P17535 whole entry)
The test is described as §1. The method, boiled down: as §2

Take `COc1cc(OC)c2c(C3CCNCC3)nc3c(OC)cccc3c2c1`: the inhibition entry in test [1] and in test [4] was “Dose-dependent effect” throughout. The IC50 is 55.7 µM in test [2] and 58 µM in test [3] (read-out: IC50).
`COc1cc(OC)c2c(C(=O)O)nc3c(OC)cccc3c2c1`: the IC50 in test [2] and in test [3] (read-out: IC50) was greater than 100 µM throughout.
`COc1cc(OC)c2c(C3CCN(C(C)=O)CC3)nc3c(OC)cccc3c2c1`: the IC50 in test [2] and in test [3] (read-out: IC50) was greater than 100 µM each time.
With `COc1cccc2c1NC(C(=O)Nc1ccccc1)C1CC=CC21` (configuration not stated), the IC50 in test [2] and in test [3] (read-out: IC50) was greater than 100 µM in each case.
For the compound `CCc1nc2c(OC)cccc2c2cc(OC)cc(OC)c12`, the IC50 result in test [5] and in test [3] was “Not Active” in each case.
Turning to `CCOC(=O)c1nc2c(C)cccc2c2c1CCC2`, the IC50 in test [2] and in test [3] (read-out: IC50) was greater than 100 µM each time.
As for `COc1cccc2c1NC(C(=O)O)C1CCCC21` (configuration not stated), the IC50 in test [2] and in test [3] (read-out: IC50) was greater than 100 µM in each case.
With `CNC(=O)C1Nc2c(OC)cccc2C2C=CCC12` (configuration not stated), the 50% inhibitory concentration (IC50) in test [2] and in test [3] (read-out: IC50) was greater than 100 µM each time.
On to `COc1cccc2c1NC(C(=O)O)C1CC=CC21` (configuration not stated), for which the IC50 came to 13.1 µM in test [2] and 28.9 µM in test [3] (read-out: IC50).
The corresponding values for `Cc1cccc2c3c(c(C(=O)O)nc12)CCC3` are greater than 100 µM and greater than 100 µM.
In the case of `COc1cccc2c1NC(CO)C1CC=CC21` (configuration not stated), the IC50 in test [2] and in test [3] (read-out: IC50) was greater than 100 µM in each case.
For the compound `COc1cccc2c1N(C(C)=O)C(C(=O)O)C1CC=CC21` (configuration not stated), the IC50 in test [2] and in test [3] (read-out: IC50) was greater than 100 µM in each case.
Take `COc1cc(OC)c2c(C3CCN(C(=O)OC(C)(C)C)CC3)nc3c(OC)cccc3c2c1`: the IC50 in test [2] and in test [3] (read-out: IC50) was greater than 100 µM each time.
`CCOC(=O)C1Nc2c(OC)cccc2C2C=CCC12` (configuration not stated): the 50% inhibitory concentration (IC50) in test [2] and in test [3] (read-out: IC50) was greater than 100 µM each time.
Regarding `Cc1cccc2c1NC(C(=O)O)C1CC=CC21` (configuration not stated), the IC50 result in test [5] and in test [3] was “Not Active” each time.

The term IC50 denotes the concentration needed to halve the response being measured.

The record behind these values is ChEMBL document CHEMBL4622938, “Discovery of phenanthridine analogues as novel chemical probes disrupting the binding of DNA to ΔFosB homodimers and ΔFosB/JunD heterodimers” (Bioorg Med Chem Lett, 2020).
